The results in this text go back to PubChem BioAssay.

Experiment [1] is described as follows: inhibitors of TNFa-induced NFkB p65 translocation, primary screen, imaging, HUVEC, MLSMR starter and 10KST1 sets (AID 438;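 active means inhibition above 20% together with a positive visual image hit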;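 further: compound added about 3h40 before a 20 min TNFalpha stimulation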;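 on inhibition: signal is the nuclear over cytoplasmic p65 intensity ratio per well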). As to conditions: HUVEC TNFa-induced p65 nuclear translocation; cell count: measured here: nuclei count (cytotoxicity indicator), at 2.08 µM; inhibition: at 2 µM, stronger effect = higher value, 0% TNFa-plus-vehicle, 100% no-TNFa wells.
Experiment [2] can be described thus: endothelial E-selectin expression blockers – imaging, HUVEC, immunofluorescence, MLSMR starter and 10KST1 sets, primary screen (AID 487;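 active means visually confirmed hit in the image check and inhibition above 20%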;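 on inhibition: signal is fraction of cell area covered by stained E-selectin grains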;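 on nuclei count: 100% = median nuclei count of all wells on the same plate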). As to conditions: HUVEC TNFalpha-induced E-selectin immunofluorescence imaging, at 2 µM; inhibition: stronger effect = higher value; nuclei count: measured here: cell number, toxicity.
A short description of experiment [3]: Primary imaging screen for DUSP6 inhibitors that restore phospho-Erk in transfected HeLa cells, chemical complementation (AID 609;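 active means compounds giving at least 50% inhibition in the cell-based MKP-3 phosphatase rescue imaging test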;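 on inhibition: phospho-Erk level distribution per well compared with pooled transfected vehicle control wells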). As to conditions: HeLa MKP-3 transfected, phospho-Erk imaging KS statistic, at 10 µM, cells stimulated with TPA for 15 min.
Experiment [4] has as its target Dual specificity protein phosphatase 6 (Homo sapiens) (UniProt Q16828). Described as above. As to conditions: HeLa MKP-3 transfected, phospho-Erk imaging KS statistic; at 10 µM; stronger effect = higher value; cells stimulated with TPA for 15 min.
The target in experiment [5] is Voltage-gated potassium channel subunit beta-2 (Rattus norvegicus) (UniProt P62483). Put plainly: inhibitors of rat Kvbeta2 reductase activity – biochemical, NADPH fluorescence, primary screen (AID 622;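 active means fluorescence slope higher than the sample average by over 3 SD, cut at about -0.22 in these data, passing the limit was not always enough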;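 further: slope of raw intensity against log time taken from 70 to 1610 s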). As to conditions: recombinant KvBeta, 4-cyanobenzaldehyde reduction, at 10 µM, stronger effect = higher value.
The target is the same in experiment [6]. Put plainly: enhancers of rat Kvbeta2 NADPH turnover – biochemical, NADPH fluorescence, primary screen (AID 623;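 active means NADPH fluorescence slope more negative than the mean of all samples by about 3 SD, 99.7% confidence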;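 further: fluorescence intensity change per second fitted from 20 to 320 s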). As to conditions: Recombinant KvBeta, NADPH fluorescence decrease slope, 10 min; at 10 µM; stronger effect = lower value.
The target in experiment [7] is Muscarinic acetylcholine receptor M4 (Homo sapiens) (UniProt P08173). Put plainly: M4-linked GIRK flux change, two-sided – cell-based, HEK293 M4/GIRK, thallium flux, BTC-AM, M4 allosteric agonist project, primary screen (AID 625).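 Further: thallium influx through GIRK channels coupled to M4 in HEK293 cells with BTC-AM dye.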 As to conditions: at 10 µM, actives lie on both sides. An outline of the steps:
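Material: M4/GIRK1/GIRK2 stable HEK293 cell line. Medium: pH 7.3 thallium assay buffer. Dosing: single compound concentration, 10 µM final. Schedule: 1 h dye loading, 2 min kinetic read. Measured by: kinetic fluorescence with BTC-AM dye. Read-out: post-addition slope, 15–24 s, of baseline-normalized fluorescence. Benchmarks: carbachol and DMSO controls.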

Experiment [8] is described as follows: inhibitors of larval lipid processing in zebrafish, primary screen, whole organism, PED6 fluorescence, gall bladder and intestine (AID 686;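 active means a full or partial loss of lipid-probe fluorescence in the fish gall bladder, intestine or both, judged by eye; inactive means no fluorescence loss, or compound toxic to the fish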;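 further: larvae 5 to 7 days old with five fish per well; signal comes from phospholipase A2 cleavage of quenched PED6 carried via bile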). As to conditions: Zebrafish larvae PED6 lipid processing, fluorescence scoring; screened at 20 µM (by protocol). The essentials: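 System: live zebrafish larvae aged 5-7 days, whole organism; measure: graded gall bladder and intestinal fluorescence inhibition per well; incubation: overnight exposure; reagent: ingested quenched lipid PED6 at 100 nM; signal: By-eye fluorescence microscopy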

Experiment [9] in a line: loss of swimming-algae plug formation – whole organism, Chlamydomonas reinhardtii, WT vs cilia-less mutant, absorbance, 96-well, primary screen (AID 463189;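 active means inhibition at or above 50% relative to wild type and mutant plate controls; inactive means inhibition below 50%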;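 further: 0% = wild type cc124 cells in DMSO and 100% = ciliumless bld1 mutant cells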). As to conditions: Chlamydomonas reinhardtii gravitaxis, OD600 absorbance, 2 days; at 10 µM; stronger effect = higher value.
Where [10] appears, read: measured here: cell density z-score.
Setting [11] is: measured here: nuclear c-Myc green intensity z-score.
Setting [12] is: measured here: nuclear pErk red intensity z-score, stronger effect = higher value.

The source made the active and inactive calls.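 How the source made its calls, unless noted: active means fluorescence slope after compound addition differing from the mean of all tested samples at 99.7% confidence, mostly higher but some lower; inactive means the rest.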

Chain of Muscarinic acetylcholine receptor M4 (Homo sapiens) (P08173 whole entry, looked up): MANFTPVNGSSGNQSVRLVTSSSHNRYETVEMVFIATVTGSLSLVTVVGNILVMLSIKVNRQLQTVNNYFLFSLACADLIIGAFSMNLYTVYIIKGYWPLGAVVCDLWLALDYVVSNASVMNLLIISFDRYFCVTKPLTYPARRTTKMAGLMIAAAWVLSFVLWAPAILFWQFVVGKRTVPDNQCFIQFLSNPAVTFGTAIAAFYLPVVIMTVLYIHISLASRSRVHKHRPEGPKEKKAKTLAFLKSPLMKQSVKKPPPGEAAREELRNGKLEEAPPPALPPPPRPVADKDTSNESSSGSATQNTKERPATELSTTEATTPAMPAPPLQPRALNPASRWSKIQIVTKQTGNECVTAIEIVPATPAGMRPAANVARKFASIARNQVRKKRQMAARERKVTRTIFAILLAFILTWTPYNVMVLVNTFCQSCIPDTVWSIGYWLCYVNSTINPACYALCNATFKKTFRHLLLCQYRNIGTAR
Chain of Dual specificity protein phosphatase 6 (Homo sapiens) (Q16828 whole entry, looked up): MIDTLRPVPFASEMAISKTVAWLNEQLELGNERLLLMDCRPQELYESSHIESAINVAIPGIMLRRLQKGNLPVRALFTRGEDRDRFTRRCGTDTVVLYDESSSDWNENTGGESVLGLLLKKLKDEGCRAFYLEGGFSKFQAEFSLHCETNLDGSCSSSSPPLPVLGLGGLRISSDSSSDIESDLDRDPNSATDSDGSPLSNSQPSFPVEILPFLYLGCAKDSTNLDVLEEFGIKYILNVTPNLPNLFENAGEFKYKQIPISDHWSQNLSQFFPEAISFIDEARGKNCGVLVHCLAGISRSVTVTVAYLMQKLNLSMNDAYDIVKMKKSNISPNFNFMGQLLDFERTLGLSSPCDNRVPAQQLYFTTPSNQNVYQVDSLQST
Chain of Voltage-gated potassium channel subunit beta-2 (Rattus norvegicus) (P62483 whole entry, looked up): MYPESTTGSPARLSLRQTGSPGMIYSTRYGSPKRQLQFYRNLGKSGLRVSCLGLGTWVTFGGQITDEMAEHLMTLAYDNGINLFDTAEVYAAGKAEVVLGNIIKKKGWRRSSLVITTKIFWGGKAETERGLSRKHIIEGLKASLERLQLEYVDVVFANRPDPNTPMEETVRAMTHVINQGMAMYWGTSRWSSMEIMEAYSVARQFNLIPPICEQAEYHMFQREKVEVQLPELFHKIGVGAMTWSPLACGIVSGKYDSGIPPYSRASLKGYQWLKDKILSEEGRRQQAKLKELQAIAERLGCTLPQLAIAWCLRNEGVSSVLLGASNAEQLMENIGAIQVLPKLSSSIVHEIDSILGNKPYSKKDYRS

As for `CCOc1ccc(-c2nc(C#N)c(NCC(C)C)o2)cc1`, the cell count in experiment [1] was 402. Also, the inhibition (in general, the change of the read-out against control, counted positive when it falls) in [1] is -4% (inactive); in experiment [2], -45.5% (inactive); in experiment [4], -2.69% (inactive); in experiment [9], -4.03% (inactive). In [2], the nuclei count was 159%. For the same compound, the results for the z-score in experiment [3] (setting [10]), in experiment [3] (setting [11]) and in experiment [3] (setting [12]) were -1.19, -0.813 and 2.25, respectively. Besides, the figures for the fluorescence slope in experiment [5] and in experiment [7] were -0.474 (inactive) and 0.00573 (inactive), respectively. In addition, the NADPH fluorescence slope in experiment [6] was -8e-05 (inactive). Besides, in experiment [8], the compound was classed as inactive.
For `CC(C)Cc1nc(N2CCOCC2)c(C#N)c2c1COC(C)(C)C2`, in experiment [1], the cell count is 584. For the same compound, the inhibition in experiment [1] is -7% (inactive); in [2], -84.6% (inactive); in experiment [4], -2.09% (inactive); in experiment [9], 3.97% (inactive). In [2], this compound had a nuclei count of 146%. In addition, the z-score in experiment [3] (setting [10]) was -0.646; in [3] (setting [11]) it was 0.861; in experiment [3] (setting [12]) it was 0.329. For the same compound, the fluorescence slope in experiment [5] was -0.405 (inactive); in [7], 0.00418 (inactive). Further, in experiment [6], the NADPH fluorescence slope was -3.3e-05 (inactive). In addition, the call in experiment [8] was inactive.
Consider `COc1ccc(-c2nc3c(Br)c(N)c(Br)cc3o2)cc1`, for which the cell count in [1] was 497. Also, the inhibition was -7.6% (inactive) in experiment [1], -77.2% (inactive) in [2], -1.98% (inactive) in experiment [4] and 14.6% (inactive) in experiment [9]. The compound further returned a nuclei count in [2] of 140%. In addition, the z-score in experiment [3] (setting [10]) is 0.844; in experiment [3] (setting [11]) it was -1.44; in experiment [3] (setting [12]), 0.173. The fluorescence slope was -0.404 (inactive) in experiment [5] and 0.0064 (inactive) in experiment [7]. Moreover, the NADPH fluorescence slope in experiment [6] is -2.1e-05 (inactive). Also, in [8], the result was inactive.
As to `CCOC(=O)COn1c(=O)c(-c2ccc(OC)c(OC)c2)[n+]([O-])c2ccccc21`, in [1], the cell count is 542. Besides, the inhibition was -6% (inactive) in [1], -40.6% (inactive) in experiment [2], -1.98% (inactive) in experiment [4] and 37.5% (inactive) in [9]. This compound showed a nuclei count in experiment [2] of 142%. Moreover, the z-score in experiment [3] (setting [10]) was 0.722; in [3] (setting [11]), -0.529; in [3] (setting [12]), 0.673. Also, the fluorescence slope in experiment [5] was -0.33 (inactive); in experiment [7], 0.00588 (inactive). The NADPH fluorescence slope in [6] is -7.7e-06 (inactive). Further, the compound was classed as inactive in experiment [8].
Take `CC(C)CNC(=O)c1c(N)n(/N=C/c2cccnc2)c2nc3ccccc3nc12`: in experiment [1], the cell count stood at 412. Further, the inhibition in experiment [1] is -2.8% (inactive); in experiment [2], -18% (inactive); in experiment [4], 17.7% (inactive); in experiment [9], 35.6% (inactive). The same compound registered a nuclei count in [2] of 105%. In addition, the z-score in experiment [3] (setting [10]) is 1.93; in [3] (setting [11]), -1.56; in experiment [3] (setting [12]), -0.113. In addition, the results for the fluorescence slope in experiment [5] and in experiment [7] were -0.347 (inactive) and 0.00594 (inactive), respectively. In addition, the NADPH fluorescence slope in experiment [6] is 4.3e-06 (inactive). For the same compound, the result in experiment [8] was inactive.
As for `CC12CN3CC(C)(CN(C1)C3c1ccc(Cl)cc1Cl)C2O` (stereo unspecified), the cell count in [1] was determined as 486. Moreover, the inhibition in experiment [1] is -4% (inactive); in experiment [2], -90.6% (inactive); in experiment [4] it was -0.584% (inactive); in experiment [9], -8.3% (inactive). The nuclei count in experiment [2] was determined as 121%. Besides, the z-score in experiment [3] (setting [10]) is -2.88; in experiment [3] (setting [11]), 1.19; in [3] (setting [12]), -1.32. Besides, the figures for the fluorescence slope in experiment [5] and in experiment [7] were -0.52 (inactive) and 0.0049 (inactive), respectively. In addition, in [6], the NADPH fluorescence slope was -6.5e-05 (inactive). The compound was called inactive in experiment [8].
For `CC1(C)Cc2c(C#N)c(OCC(=O)c3ccccc3)nc(-c3ccoc3)c2CO1`, in experiment [1], the cell count is 547. Further, the inhibition was -9.6% (inactive) in experiment [1], 14.2% (inactive) in experiment [2], -0.233% (inactive) in experiment [4] and 56.8% (active) in experiment [9]. This compound came in with a nuclei count in [2] of 98.1%. Besides, the z-score in [3] (setting [10]) was 0.66; in [3] (setting [11]) it was -1.5; in experiment [3] (setting [12]), -0.876. Besides, the fluorescence slope in [5] is -0.465 (inactive); in [7] it was 0.00542 (inactive). In addition, the NADPH fluorescence slope in experiment [6] was 2.6e-05 (inactive). Also, in experiment [8], the compound was classed as inactive.
On to `O=C(Cc1ccccc1)Nc1cccc(-c2nnc(-c3ccco3)o2)c1`, for which the cell count in experiment [1] was found to be 665. Further, the inhibition is -8.6% (inactive) in [1], 46.6% (inactive) in experiment [2], -9.53% (inactive) in experiment [4] and -2.78% (inactive) in experiment [9]. The compound also yielded a nuclei count in experiment [2] of 188%. Besides, the z-score in experiment [3] (setting [10]) came out at 0.0893; in experiment [3] (setting [11]) it was 1.04; in experiment [3] (setting [12]), 1.35. Moreover, the figures for the fluorescence slope in experiment [5] and in experiment [7] were -0.485 (inactive) and 0.00851 (inactive), respectively. In addition, in experiment [6], the NADPH fluorescence slope was -5.1e-05 (inactive). For the same compound, the call in experiment [8] was inactive.
In the case of `CCCC1Cc2c(sc3nc(SC)nc(N)c23)CO1` (stereo unspecified), in experiment [1], the cell count came out at 489. Moreover, the inhibition in experiment [1] was -14.7% (inactive); in experiment [2], 27.8% (inactive); in experiment [4], -3.97% (inactive); in experiment [9], 27.7% (inactive). The nuclei count in experiment [2] was 170%. For the same compound, the z-score in experiment [3] (setting [10]) is -0.331; in experiment [3] (setting [11]) it was 0.0787; in experiment [3] (setting [12]), 0.594. The figures for the fluorescence slope in experiment [5] and in experiment [7] were -0.47 (inactive) and 0.00573 (inactive), respectively. For the same compound, the NADPH fluorescence slope in [6] was -4.4e-05 (inactive). For the same compound, the compound was called inactive in experiment [8].
With `C=CCN(C(=O)CCC(=O)O)C1CC(=O)N(c2ccc(OC)cc2)C1=O` (stereo unspecified), in [1], the cell count came to 549. Moreover, the inhibition in experiment [1] was 0.4% (inactive); in experiment [2] it was 17.4% (inactive); in experiment [4], 14.7% (inactive); in [9] it was -19.1% (inactive). In addition, the nuclei count in experiment [2] worked out at 97.5%. Besides, the z-score in experiment [3] (setting [10]) is 1.91; in [3] (setting [11]) it was 0.0386; in [3] (setting [12]), -1.01. Also, the fluorescence slope in [5] is -0.482 (inactive); in experiment [7], 0.005 (inactive). Moreover, the NADPH fluorescence slope in experiment [6] is -3.4e-05 (inactive). Moreover, the result in experiment [8] was inactive.
In the case of `COc1ccc(/C(O)=C2\C(=O)C(=O)N(c3cc(C)on3)C2c2ccccc2OC)cc1C` (stereo unspecified), the cell count in experiment [1] worked out at 556. In addition, the inhibition in experiment [1] is -11.7% (inactive); in experiment [2] it was 9.9% (inactive); in experiment [4], -8.27% (inactive); in experiment [9], -0.426% (inactive). The compound also came in with a nuclei count in experiment [2] of 118%. Besides, the z-score in experiment [3] (setting [10]) was -1.41; in experiment [3] (setting [11]), -1.49; in experiment [3] (setting [12]) it was -1.43. The fluorescence slope is -0.473 (inactive) in experiment [5] and 0.00597 (inactive) in experiment [7]. The NADPH fluorescence slope in [6] was -2.1e-05 (inactive). The compound was classed as inactive in experiment [8].
With `COc1cccc(C2/C(=C(\O)c3ccc4c(c3)OCCO4)C(=O)C(=O)N2CCCN(C)C)c1OC` (stereo unspecified), the cell count in experiment [1] was 396. In addition, the inhibition was 1.1% (inactive) in experiment [1], -21.2% (inactive) in experiment [2], -6.86% (inactive) in experiment [4] and 18.1% (inactive) in [9]. The same compound yielded a nuclei count in experiment [2] of 174%. Moreover, the z-score in experiment [3] (setting [10]) is 0.231; in [3] (setting [11]), -0.342; in [3] (setting [12]) it was 2. Also, the fluorescence slope was -0.452 (inactive) in experiment [5] and 0.00452 (inactive) in experiment [7]. For the same compound, in [6], the NADPH fluorescence slope is -9.9e-05 (inactive). The call in experiment [8] was inactive.
